Results on 71 compounds are retold here after ChEMBL document CHEMBL4513216, “Probing the Open Global Health Chemical Diversity Library for Multistage-Active Starting Points for Next-Generation Antimalarials” (ACS Infect Dis, 2020).

The data set in a line: Toxicity liver stage against HepG2, at 10uM. The conditions noted are these: human, HepG2-A16-CD81EGFP cells; read-out: INHIBITION
Also on record: test concentration 10 uM, cell line HepG2-A16-CD81EGFP. The format is cell-based. The method, boiled down:
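Uninfected HepG2-A16-CD81EGFP cells, 3 × 10^3 per well, 1536-well, plated on prespotted compound at 10 μM final, parasite-free screening media added to match infected plates; puromycin 10 μM positive, DMSO 0.5% negative; run in parallel with 48 h PbLuc assay at 37 °C, 5% CO2; viability by CellTiter-Glo luminescence, normalized to controls.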
In the case of `O=S(=O)(c1ccccc1)N1C[C@@H]2CCCCN(Cc3cccs3)[C@@H]2C1`, the cytotoxicity at 10 µM was 1.56%. Turning to `CCc1noc(C2CCCCN2C(=O)c2ccc(C)o2)n1` (stereo unspecified), the cytotoxicity at 10 µM was 14%. On to `COc1ccc(C(C(=O)O)N2CCC(Cn3cccn3)CC2)c(OC)n1` (stereo unspecified), for which the cytotoxicity at 10 µM is -9.46%. For `Cc1ccc(F)c(OC2CCCN(c3cnn(C)c3)C2=O)c1` (stereo unspecified), the cytotoxicity at 10 µM is -6.43%. The figure for `c1ccc(CNc2ncc(CN3CC[C@@H]4CC[C@H](C3)N4)cn2)cc1` is -3.8%; for `COCCNC(=O)c1nnn(Cc2ccccc2)c1OC` it is 11.6%. For `Cn1cccc1CN1CCC2(CCCN(C(=O)Cc3cccnc3)C2)C1` (stereo unspecified), the cytotoxicity at 10 µM is 7.17%. The value for `Cc1cccc(CN2CCCC(O)(CNCc3ncccc3C)C2=O)c1` (stereo unspecified) was -7.4%; that for `COc1ccc(N2CCN(C(=O)C3CN(C)C(=O)N3)CC2(C)C)cc1` (stereo unspecified) was 0.254%; that for `CCN1CC2(CCCCN2C(=O)c2ccsc2)CC1=O` (stereo unspecified) was 5.97%. The value for `Cc1cnn(C2CCCN(C(=O)c3ccnc(N(C)C)c3)C2)c1` (stereo unspecified) was 5.15%; that for `O=C(CSC1CCc2ccccc2NC1=O)Nc1ccc(CCO)cc1` (stereo unspecified) was -3.77%. Turning to `O=C(N1CCCC1)N1CCc2ncnc(C3CCOC3)c2CC1` (stereo unspecified), the cytotoxicity at 10 µM was 3.45%. The figure for `Cc1nc(C)n(CC2CN(Cc3nc4ccccc4n3C)CCO2)n1` (stereo unspecified) is -4.68%; for `Nc1ncnc2[nH]c(N3CCCCC3)nc12` it is -1.43%; for `O=C(c1ccccc1)N1CCN(CC(O)c2ccc(F)cc2)CC1` (stereo unspecified) it is -8.24%.

`COc1cccc2cc(CNC(=O)N3CCC(N4CCCC4)C3)oc12` (stereo unspecified): the cytotoxicity at 10 µM is -2.69%. The figure for `CC(C(=O)N(C)C)S(=O)(=O)c1cc2c(cc1Cl)OCCO2` (stereo unspecified) is 7.71%; for `Cc1nc(C)n(CC2CCCN2Cc2nc(-c3ccsc3)no2)n1` (stereo unspecified) it is -9.8%; for `COc1cccc(CN2CCC3(CCN(c4ncc(F)cn4)CC3)C2)c1` it is -0.664%. The figure for `CNC(C(=O)N1CCC(c2nccn2C(C)C)CC1)c1ccccc1` (stereo unspecified) is 0.258%; for `Cc1nn(C)c(N(C)C)c1CNC1CCOc2c(Cl)cccc21` (stereo unspecified) it is -5.36%. Consider `CC(C)N1C(=O)C[C@H]2[C@@H]1CCN2C(=O)c1ccco1`, for which the cytotoxicity at 10 µM is -99%.

In the case of `O=C(c1cc(C2CC2)on1)N1C[C@@H]2COC[C@]2(COc2cccnc2)C1`, the cytotoxicity at 10 µM is -89.7%. As to `CCc1nn(C)c(Cl)c1CN1CCN(c2ccc(Cl)nn2)CC1`, the cytotoxicity at 10 µM was found to be 8.01%. Consider `Cc1nonc1CN1CC[C@@](O)(C2CCOCC2)[C@H](C)C1`, for which the cytotoxicity at 10 µM is 7.31%. Consider `Fc1cccc(CNCC2OCCc3cn(CC4CCOCC4)nc32)c1` (stereo unspecified), for which the cytotoxicity at 10 µM was -77.1%. The figure for `O=C(c1cc(C2CCCC2)no1)N1CCCCC1` is -3.05%; for `Cc1oc(-c2cc(F)cc(F)c2)nc1CN1C[C@@H](C)NC[C@@H]1C` it is -1.66%.

Take `CC(=O)N1CCC(C(=O)NCCc2c[nH]c3cc(C)ccc23)CC1`: the cytotoxicity at 10 µM came to 18.1%.

Turning to `CC(=O)c1cc(CC(=O)N2CCN(CCOc3ccccc3)CC2)cs1`, the cytotoxicity at 10 µM was -5.48%. For `O=C(c1ccnnc1)N1CC[C@]2(C[C@H](Oc3ncccc3F)CO2)C1`, the cytotoxicity at 10 µM worked out at 3.42%. As to `CC(Cn1cccn1)NC(=O)Nc1ccccn1` (stereo unspecified), the cytotoxicity at 10 µM was 1.32%. Consider `O=C(c1cccnc1)N1CCc2[nH]nc(Nc3ccccc3)c2C1`, for which the cytotoxicity at 10 µM was determined as 6.83%. With `CSc1ncccc1C(=O)NCc1ccc(CS(=O)(=O)NC(C)C)cc1`, the cytotoxicity at 10 µM amounted to 4.4%. The value for `CCc1cc(C(=O)N2CCC3(CCCN(CCOC)C3=O)C2)cs1` (stereo unspecified) was -146%; that for `Cc1nc(C)n(CC2CN(Cc3cccc(C(N)=O)c3)CCO2)n1` (stereo unspecified) was 6.2%; that for `CC(=O)NC[C@@H]1C=C(C)[C@H](CC(=O)NCc2cccnc2)C[C@H]1C(C)C` was 4.33%.

For the compound `Cc1nn(CC(=O)N2CCN(Cc3cnn(C)c3C)CC2)cc1Br`, the cytotoxicity at 10 µM is -7.55%. Take `CN(C)CCOCc1cncc2c1CCN(C1CCOCC1)C2`: the cytotoxicity at 10 µM worked out at 4.62%. Turning to `Cc1cnccc1N1CCN(C(=O)CCCN2CCCCC2)CC1`, the cytotoxicity at 10 µM is 0.0879%. `CCN1CCOC(CNCc2ccccc2OCC(=O)N(C)C)C1` (stereo unspecified): the cytotoxicity at 10 µM is -15.4%. For `CCN1CCCC(c2c(-c3ccccc3)ncn2Cc2cccnc2)C1` (stereo unspecified), the cytotoxicity at 10 µM is -6.75%.

With `Cc1nnc(N2CCN(C)C3(CCC(=O)N(CCO)CC3)C2)s1` (stereo unspecified), the cytotoxicity at 10 µM is -9.2%. Consider `CC(=O)Nc1nc(CN2CCn3c(C)nnc3C2)cs1`, for which the cytotoxicity at 10 µM was -1.68%. Consider `CCCN(CCc1ccccc1)c1ncnc2oc(C)nc12`, for which the cytotoxicity at 10 µM worked out at 8.74%. Regarding `Cc1nc(=O)c(CC(=O)N2C[C@H]3CC[C@@H](C2)N(CC2CCC2)C3)c[nH]1`, the cytotoxicity at 10 µM worked out at 1.43%. As to `CN(C)C(=O)C1CCC2(CCN(Cc3cnn(C)c3)CC2)C1` (stereo unspecified), the cytotoxicity at 10 µM was determined as 5.01%. Turning to `Cc1nc(C(Cc2ccsc2)NC(=O)CN2CCOCC2)sc1C` (stereo unspecified), the cytotoxicity at 10 µM stood at 2.7%.

With `COc1ccc(NC(=O)Cc2c(C)nc3c(c2C)c(=O)[nH]n3C)cn1`, the cytotoxicity at 10 µM is 7.32%. Turning to `Cc1cccc(N2CC3(COCCN(c4ccncn4)C3)OCC2=O)c1` (stereo unspecified), the cytotoxicity at 10 µM was -105%.

Take `CN(Cc1cnc(N)nc1)C(=O)c1coc(COc2ccccc2)n1`: the cytotoxicity at 10 µM was 1.58%. Consider `CC(C)c1cc(CN2CCNCC2)no1`, for which the cytotoxicity at 10 µM is -10.9%. With `O=C(COc1cccc(F)c1)N1C[C@H](CO)C[C@H](CN2CCCC2)C1`, the cytotoxicity at 10 µM was 1.76%. Turning to `CC(C)C(CCO)NC(=O)Nc1ccc(-c2csnn2)cc1` (stereo unspecified), the cytotoxicity at 10 µM was -10%. Turning to `CCOc1cc(=O)n2c(c1C(=O)OCc1ccc(F)cc1)CCCC2`, the cytotoxicity at 10 µM was 3.51%. With `Cc1ccsc1CNC(=O)CC1CN(C(=O)OC(C)(C)C)C1`, the cytotoxicity at 10 µM was -4.66%. On to `CC(C)N(C)C(=O)CSCc1ccc(S(=O)(=O)N(C)C)o1`, for which the cytotoxicity at 10 µM was 19.1%.

In the case of `CC(=O)c1c(C)nn(S(=O)(=O)c2ccccc2)c1C`, the cytotoxicity at 10 µM is -0.305%.

For the compound `Cc1nn(C)c(NC(=O)C2SCCc3ccccc32)c1C` (stereo unspecified), the cytotoxicity at 10 µM turned out to be 45.8%. On to `CCN(CC)C1CCN(C(=O)NCc2cccc(-n3ccnc3)c2)C1` (stereo unspecified), for which the cytotoxicity at 10 µM was -4.45%.

Consider `CN(C)C(=O)N1C[C@H]2CC[C@@H](C1)N(Cc1ccc3nsnc3c1)C2`, for which the cytotoxicity at 10 µM is -6.69%. Regarding `CCNC(=O)C1(CC2CC(c3ccccc3OC)=NO2)CCOCC1` (stereo unspecified), the cytotoxicity at 10 µM was -26.8%.

Turning to `COc1ccc(C2SCC(=O)Nc3ccsc32)cc1OC` (stereo unspecified), the cytotoxicity at 10 µM was -0.898%. For the compound `Cc1nc(CC(=O)N2CCC(c3nn(C)c4ncccc34)CC2)cs1`, the cytotoxicity at 10 µM is -18.9%. For `CC(C)NS(=O)(=O)c1cc(C(=O)O)cc(-c2ccccc2C#N)c1`, the cytotoxicity at 10 µM was -3.73%.

For `CS(=O)(=O)NCCNC(=O)c1cnc(-c2ccccc2)nc1`, the cytotoxicity at 10 µM stood at 5.3%. `COC(=O)Cn1c(C)cc(=O)n2nc(-c3cccs3)nc12`: the cytotoxicity at 10 µM is 8.74%. The figure for `CN(C)CCCNCCC(c1ccccc1)C1CCOC(C)(C)C1` (stereo unspecified) is -7.91%; for `Cn1ncc2c1NC(=O)CSC2c1ccc2c(c1)OCO2` (stereo unspecified) it is 0.435%. Take `CC(NC(=O)Cn1cc(-c2ccccc2)cn1)C1CC1` (stereo unspecified): the cytotoxicity at 10 µM was found to be 1.36%.
